# Rows were chosen to be rich in hits. Some 2.2% of all compounds tested hit in one or more screens of this group.
# APP 5UTR inh: APP translation inhibition. SH-SY5Y APP 5'UTR-luciferase reporter, luminescence. inhibition, % at 2 µM. 0.82% of 190,000 active. AID 1285;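 active = inhibition above a set limit, derived from the sample mean plus 3 SD, cut at about 45% in these data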
# IEC-6 tox: counter-screen for KLF5 inhibitors: cytotoxicity in IEC-6 cells | inhibition, % at 5 µM | 0.78% of 290,000 active | IEC-6 cytotoxicity, luminescence viability; in the data active = inhibition above about 22%;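 note: 0% = plate median of test compound wells and 100% = cytotoxic reference compound wells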
# BaF3 parental: counter-screen for JAK2V617F inhibitors: parental Ba/F3 viability inhibitors. CellTiter-Glo ATP luminescence. inhibition, % at 5.6 µM. 1.1% of 220,000 active. AID 1486;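 active = inhibition above a per-campaign cutoff, the mean inhibition of all tested compounds plus 3 SD, cut at about 27% in these data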;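 note: 0% = DMSO wells and 100% = JAK Inhibitor I control wells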
# Ba/F3 V617F tox: loss of viability in JAK2V617F-driven Ba/F3 cells; Ba/F3 EpoR-JAK2V617F viability, ATP luminescence; inhibition, % at 5.6 µM; 1.1% of 220,000 active;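 active = inhibition above the campaign mean plus 3 SD over all tested compounds, cut at about 24% in these data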;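 note: cytokine-independent growth of Ba/F3 cells driven by EpoR plus mutant JAK2; 0% = DMSO-treated cells and 100% = JAK inhibitor I control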
# b-catenin transl: modulators of beta-catenin nuclear translocation. HeLa beta-catenin nuclear translocation, immunofluorescence imaging. nuclear translocation activity, % at 5 µM. 0.3% of 190,000 active. AID 1665;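 active = nuclear translocation activity above 50% at 5 µM, with a well cell count of 50 or more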;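 note: per-cell ratio of nuclear to cytoplasmic median beta-catenin stain intensity; plate controls were DMSO negative control for no effect and GSK-3 inhibitor IX positive control for full effect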
#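 System: HeLa cells, endogenous beta-catenin; compound dosing: 5 µM primary single dose, 0.1% DMSO, 0.02–20 µM confirmation series; incubation: 24 h compound exposure at 37°C, 5% CO2; signal: beta-catenin immunofluorescence imaging with DAPI; evaluation: % activation, nuclear-to-cytoplasmic median beta-catenin signal ratio per cell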
# MT stabilizer: microtubule stabilization, imaging screen; HeLa tubulin immunostaining HCS, 24 h; share of cells brighter than vehicle mean+2SD; % tubulin-high responders, % at 10 µM; 0.83% of 200,000 active; AID 2205;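 active = plate Z-score above 3 for both tubulin-high and condensed-nucleus cell shares, with cell loss under 80%, at 10 µM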;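 note: anti alpha tubulin signal scored within the nucleus-defined area of each cell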
# Active calls of the source: *; . = not tested or not shown.
SMILES,APP 5UTR inh,IEC-6 tox,BaF3 parental,Ba/F3 V617F tox,b-catenin transl,MT stabilizer
COc1ccc(-n2c(-c3ccc(Br)cc3)c[n+]3c2CCC3)cc1,7,-1,66*,81*,0,4
O=C(c1cnn2c1NC(c1ccco1)CC2C(F)(F)F)N1CCN(c2cccc(Cl)c2)CC1 (centres undefined),2,4,2,-5,44,45*
CC1(C)Cc2c(c(-c3ccccc3)nc(N3CCOCC3)c2C(N)=O)CO1,66*,-2,0,-4,.,2
Cc1ccc(NC2=NC3(CCCC3)N=C(N)N2)c(C)c1,-14,3,10,4,-1,25*
FC(F)Oc1ccc(-n2cc(-c3ccccc3)[n+]3c2CCCCC3)cc1,.,-2,63*,65*,0,.
CCc1noc(C)c1C(=O)N1CCSC1=Nc1cccc(Cl)c1C,.,0,.,.,.,.
Cc1ccc(/C=N/NC(=O)c2cccnc2)o1,11,3,2,-1,1,4
Clc1ccc(NCc2ccsc2)cc1,.,0,.,.,.,.
COc1ccc(-c2cc(C3CCNCC3)[nH]n2)cc1,.,0,.,.,.,.
Cc1c(NC(=O)CSc2ccc(Cl)cc2)cccc1-c1nc2cc(Cl)ccc2o1,-15,2,3,-1,3,8
CCOC(=O)COc1ccc2ccccc2c1/C=C/[N+](=O)[O-],62*,3,6,1,-1,2
O=C(Nc1ccc(Cl)cc1)Nc1ccccc1Sc1ncc([N+](=O)[O-])s1,.,-3,-3,-3,0,.
COC(=O)CCCC(=O)N1CCC(CCC(=O)NCc2ccc(F)cc2)CC1,.,3,.,.,.,.
Cc1c(/C=N\NC(=O)c2csc3ccccc23)cnn1C,-5,2,1,-3,.,5
CCC(C)(C)c1ccc(Oc2ccc(N)cc2)cc1,80*,1,15,13,-1,5
Cc1cnccc1CNC(=O)CC1C(=O)NCCN1CC(C)(C)C (centres undefined),-4,1,5,1,0,2
CCCCN(CC)c1nc(-c2ccncc2)nc2ccccc12,-8,1,2,-2,-2,2
CCCCCCC(=O)c1c(C)[nH]c(C(=O)OCC)c1C,-18,8,41*,0,-1,3
COc1ccc2oc(=Nc3cccc(F)c3)c(C(N)=O)cc2c1,-7,1,5,5,61*,9
O=C(NCc1cccnc1)c1c[nH]c2cc3c(cc2c1=O)OCCO3,-80,9,41*,27*,-6,4
C[n+]1c2n(c3ccccc31)N=C(c1ccc(Br)cc1)CS2,-16,1,71*,66*,-1,4
CC1(C)Cc2nc3sc4c(=O)n(CC(=O)NCc5ccccc5)cnc4c3cc2CO1,-4,-1,2,0,.,34*
COc1cccc(NC(=O)CN2C(=O)NC(C)(CCC(C)C)C2=O)c1 (centres undefined),10,-2,5,1,3,4
COC(=O)Cc1n[nH]c(=S)[nH]c1=O,50*,-6,4,-2,1,5
COc1ccc(Cn2c(O)c(C=Nc3ccccc3C(=O)O)c3ccccc3c2=O)cc1,.,2,-2,4,0,.
SMILES,APP 5UTR inh,IEC-6 tox,BaF3 parental,Ba/F3 V617F tox,b-catenin transl,MT stabilizer
O=C(NC(=S)Nc1ccccn1)c1cccc([N+](=O)[O-])c1,.,6,-1,-2,-5,.
COc1ccc(Cc2nnc(N/N=C/c3ccc(O)cc3)[nH]c2=O)cc1OC,86*,-3,4,-5,0,11
Cc1ccc2oc(/N=C(\N)NC(=O)C(C)(C)C)nc2c1,.,4,2,-1,2,.
COc1cc(C2C=C(c3cccs3)Nc3ncnn32)cc(OC)c1OC (centres undefined),-13,-7,6,4,119*,3
COc1ccc(-n2nc([N+](=O)[O-])c(=NCCCN3CCCC3=O)n2O)cc1,-9,-5,2,-3,-3,3
Cc1[nH][nH]c(=O)c1C(c1c(C)[nH][nH]c1=O)c1cn(Cc2ccc(F)cc2)c2ccccc12,15,-12,7,2,23,20*
C#CCOc1ccc(C2C3=C(CC(C)(C)CC3=O)N(CC(=O)O)C3=C2C(=O)CC(C)(C)C3)cc1OC,.,-4,.,.,.,.
O=C(Nc1nc2ccc(F)cc2s1)C1CCCO1 (centres undefined),-106,-11,3,-1,0,2
CCOc1cc(/C=N/n2nnnc2N)ccc1OCc1c(C)no[n+]1[O-],9,11,97*,2,1,2
O=C(c1cccc([N+](=O)[O-])c1)N1CCN(c2cccc(Cl)c2)CC1,3,8,6,1,14,27*
COc1cccc(/C=N/Nc2cc(-n3nc(C)cc3-c3ccccc3)ncn2)c1O,71*,-6,7,2,0,4
CC1CCC(C(C)C)C(OC(=O)Cn2c(-c3ccc(F)cc3)[n+](C)c3ccccc32)C1 (centres undefined),-3,5,82*,98*,.,2
O=C(OCC(=O)N1CCCC1)c1c(Cl)cccc1Cl,.,-3,.,.,.,.
O=S(=O)(Nc1ccc(-c2csc(-c3ccccc3)n2)cc1)c1ccc(F)cc1,4,1,0,3,4,3
CN1/C(=C\C(=O)c2cccc(S(=O)(=O)N3CCCCC3)c2)C(C)(C)c2ccccc21,-3,5,-2,-2,.,3
O=C(CSCc1cccc(Cl)c1)Nc1ccccc1-c1ccccc1,-16,-1,8,4,2,2
CCN1CCN(c2ccc(NC(=O)c3ccc(Br)o3)cc2)CC1,.,-3,.,.,.,.
CNc1ccc(Br)cc(C(=O)/C=C/c2cccc(OC)c2OC)c1=O,-26,-2,2,-2,-1,4
Cc1cccc(NC(=S)NC(=O)/C=C/c2ccco2)c1,62*,79*,78*,72*,52*,22*
O=C(NCc1cccnc1)c1ccc(S(=O)(=O)N2CCCCC2)cc1,18,-4,4,-1,-1,1
OCCCCNCc1ccc(OCc2ccc(Cl)cc2Cl)cc1,1,9,27*,59*,6,6
COc1ccc2c(c1)c(=O)c(C(=O)c1ccccc1)cn2Cc1ccc(C)cc1,24,-4,7,0,5,22*
Cc1ccc2nc3cc([N+](=O)[O-])cc([N+](=O)[O-])c3cc2c1,62*,-2,7,1,4,54
Cc1ccc(-c2c[n+](CC(=O)c3cccs3)c3n2CCC3)cc1,.,5,62*,33*,0,.
CCOc1ccc(Cc2c(Cl)nc(SC)nc2N(C)C)cc1,3,2,5,0,3,22*
CN1C(c2ccccc2)CCOS1(=O)=O (centres undefined),.,-5,.,.,.,.
Cc1ccc(CCNS(=O)(=O)c2cc(Br)cnc2N)cc1,.,1,.,.,.,.
C=CCOc1ccc(C2/C(=C(\O)c3ccc4c(c3)OCCO4)C(=O)C(=O)N2CCCN2CCOCC2)cc1 (centres undefined),.,1,.,.,.,.
COC(=O)c1ccccc1NC(=O)N[C@@H](C)C(=O)OC,76*,3,-1,-3,-1,4

# Assay outcomes as filed in PubChem.
